Measured values taken from ChEMBL document CHEMBL2169785, “Inhibition of Acyl-CoA: cholesterol acyltransferase (ACAT), overexpression of cholesterol transporter gene, and protection of amyloid β (Aβ) oligomers-induced neuronal cell death by tricyclic pyrone molecules” (J Med Chem, 2012).
Activity calls are given as the source filed them. The calls are words filed in the database; no cut-off is given here.

Columns and labels:
[1] = Cytotoxicity against human MC65 cells by MTT assay; assay type: cell-based; details: read-out: TD50 (the source's name)
In short: (§1)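 MC65 neuroblastoma cells carrying a tetracycline-repressible SβC gene (APP C99 fragment); induction causes intraneuronal Aβ oligomer accumulation and cell death after three days. Viability read by MTT. EC50 (median effective concentration for protection) and TD50 (median toxic concentration) derived; TI = TD50/EC50. Triplicate experiments, standard errors calculated.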

[2] = system: Huh-7; experiment: Induction of ABCA1 mRNA expression in human HuH7 cells after 24 hrs; assay type: functional, cell-based; details: Huh-7, 24 h
In short: (§2)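 Cells (MC65 or Huh-7) incubated 24 h with compound or mock medium. ABCA1 gene expression measured with a Gene Expression Assay and compared with mock-treated cells to derive EC50.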

[3] = Induction of ABCA1 mRNA expression in human MC65 cells after 24 hrs; assay type: functional, cell-based; details: MC65, 24 h; in short: as §2
[4] = Neuroprotective activity in […] human MC65 cells assessed as protection against APP-induced cell death by MTT assay; assay type: functional, cell-based; in short: as §1
[5] = system: ACAT; experiment: Therapeutic index, ratio of TD50 for human MC65 cells to IC50 for ACAT activity in human MC65 cells; assay type: cell-based; details: read-out: TI
[6] = Therapeutic index, ratio of TD50 for human MC65 cells to EC50 for […] human MC65 cells; assay type: cell-based; details: read-out: TI; in short: as §1
[7] = target: T1, Sterol O-acyltransferase 1 (Homo sapiens, UniProt P35610); experiment: Inhibition of ACAT activity in human MC65 cells using NBD-cholesterol staining after 24 hrs by fluorescence assay
T1 sequence (P35610 whole entry): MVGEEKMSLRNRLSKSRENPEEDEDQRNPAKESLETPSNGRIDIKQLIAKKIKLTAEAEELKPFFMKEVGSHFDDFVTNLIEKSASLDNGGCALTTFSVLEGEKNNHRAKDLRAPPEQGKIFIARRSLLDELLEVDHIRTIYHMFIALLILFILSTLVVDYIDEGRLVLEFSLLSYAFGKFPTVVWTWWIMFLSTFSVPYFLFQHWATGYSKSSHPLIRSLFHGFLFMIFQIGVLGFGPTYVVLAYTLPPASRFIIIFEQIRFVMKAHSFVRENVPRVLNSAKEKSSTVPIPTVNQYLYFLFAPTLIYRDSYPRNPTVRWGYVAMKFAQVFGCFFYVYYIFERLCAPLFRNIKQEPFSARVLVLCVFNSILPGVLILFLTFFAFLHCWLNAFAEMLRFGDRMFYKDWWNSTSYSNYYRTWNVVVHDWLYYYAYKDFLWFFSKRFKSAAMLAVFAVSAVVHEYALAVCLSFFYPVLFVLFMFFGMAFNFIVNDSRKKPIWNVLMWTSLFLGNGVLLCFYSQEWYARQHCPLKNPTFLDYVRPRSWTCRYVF

[8] = system: MC65; experiment: Neuroprotective activity in tetracycline-deprived human MC65 cells assessed as protection against APP-induced cell death up to 50 uM by MTT assay

## Cc1cc2c(c(=O)o1)C=C1CC[C@H](C(C)CNCc3ccc(O)cc3)C[C@@H]1O2 (mixture of isomers)
[1]
  CC50: 37 µM
[2]
  EC50: 0.6 µM
[3]
  EC50: 1.1 µM
[4]
  EC50: 0.07 µM

## Cc1cc2c(c(=O)o1)C=C1CC[C@H](C(C)CNCc3ccc(CO)cc3)C[C@@H]1O2 (mixture of isomers)
[1]
  CC50: > 50 µM
[5]
  selectivity ratio: > 36
[6]
  selectivity ratio: > 495
[7]
  IC50: 1.4 µM
[3]
  EC50: 2.5 µM
[4]
  EC50: 0.101 µM

## COc1ccc(CNCC(C)[C@H]2CCC3=Cc4c(cc(C)oc4=O)O[C@H]3C2)cc1 (single isomer, unassigned)
[1]
  CC50: > 50 µM
[6]
  selectivity ratio: > 18.1
[4]
  EC50: 2.77 µM

## Cc1cc2c(c(=O)o1)C=C1CC[C@H](C(C)CNCc3cc(O)cc4ccccc34)C[C@@H]1O2 (mixture of isomers)
[1]
  CC50: 18.2 µM
[6]
  selectivity ratio: 31.1
[4]
  EC50: 0.586 µM

## Cc1cc2c(c(=O)o1)C=C1CC[C@H](C(C)CNCc3ccc(N(C)C)cc3)C[C@@H]1O2 (mixture of isomers)
[1]
  CC50: 38.2 µM
[6]
  selectivity ratio: 8.76
[4]
  EC50: 4.36 µM

## Cc1cc2c(c(=O)o1)C=C1CC[C@H](C(C)Cn3cnc(N)c4ncnc3-4)C[C@@H]1O2 (stereo not given in full)
[1]
  CC50: 39 µM
[5]
  selectivity ratio: 33
[2]
  EC50: 0.6 µM
[6]
  selectivity ratio: 325
[7]
  IC50: 1.2 µM
[3]
  EC50: 0.9 µM
[4]
  EC50: 0.12 µM

## COC(=O)c1ccc(CNCC(C)[C@H]2CCC3=Cc4c(cc(C)oc4=O)O[C@H]3C2)cc1 (mixture of isomers)
[1]
  CC50: > 50 µM
[6]
  selectivity ratio: > 65
[4]
  EC50: 0.769 µM

## CCCCCCCCCCC(C)(C)C(=O)Nc1c(OC)cc(OC)cc1OC
[8]
  Activity: inactive

## Cc1cc2c(c(=O)o1)C=C1CC[C@H](C(C)CNCc3ccc(C#N)cc3)C[C@@H]1O2 (mixture of isomers)
[1]
  CC50: > 50 µM
[4]
  EC50: > 50 µM

## Cc1cc2c(c(=O)o1)C=C1CC[C@H](C(C)CNCc3ccc(O)c4ccccc34)C[C@@H]1O2 (mixture of isomers)
[1]
  CC50: 13.7 µM
[2]
  EC50: 0.6 µM
[3]
  EC50: 1.3 µM
[4]
  EC50: 0.145 µM

## Cc1cc2c(c(=O)o1)C=C1CC[C@H](C(C)CNCc3c(O)ccc4ccccc34)C[C@@H]1O2 (mixture of isomers)
[1]
  CC50: 26.4 µM
[6]
  selectivity ratio: 133
[4]
  EC50: 0.198 µM

## Cc1cc2c(c(=O)o1)C=C1CC[C@H](C(C)CNCc3ccc(OCc4ccccc4)c(OCc4ccccc4)c3)C[C@@H]1O2 (mixture of isomers)
[1]
  CC50: 9.38 µM
[6]
  selectivity ratio: 14.2
[4]
  EC50: 0.662 µM

## COc1cc(CNCC(C)[C@H]2CCC3=Cc4c(cc(C)oc4=O)O[C@H]3C2)ccc1O (mixture of isomers)
[1]
  CC50: 26.3 µM
[6]
  selectivity ratio: 109
[4]
  EC50: 0.242 µM

## Cc1cc2c(c(=O)o1)C=C1CC[C@H](C(C)CNCc3ccc(Cl)cc3)C[C@@H]1O2 (mixture of isomers)
[1]
  CC50: 48 µM
[6]
  selectivity ratio: 17.2
[4]
  EC50: 2.79 µM

## Cc1cc2c(c(=O)o1)C=C1CC[C@H](C(C)CNCc3ccc4c(c3)OCO4)C[C@@H]1O2 (mixture of isomers)
[1]
  CC50: > 50 µM
[6]
  selectivity ratio: > 42.4
[4]
  EC50: 1.18 µM

## COc1ccc(CNCC(C)[C@H]2CCC3=Cc4c(cc(C)oc4=O)O[C@H]3C2)c2ccccc12 (stereo not given in full)
[1]
  CC50: 15.3 µM
[6]
  selectivity ratio: 24.6
[4]
  EC50: 0.621 µM

## Cc1cc2c(c(=O)o1)C=C1CC[C@H](C(C)CNC(=O)c3ccccc3O)C[C@@H]1O2 (stereo not given in full)
[1]
  CC50: 6.69 µM
[6]
  selectivity ratio: 1.07
[4]
  EC50: 6.25 µM

## Cc1cc2c(c(=O)o1)C=C1CC[C@H](C(C)CNCc3ccccc3)C[C@@H]1O2 (mixture of isomers)
[1]
  CC50: 37.3 µM
[6]
  selectivity ratio: 11.5
[4]
  EC50: 3.24 µM

## Cc1cc2c(c(=O)o1)C=C1CC[C@H](C(C)CNCc3cccc(O)c3)C[C@@H]1O2 (stereo not given in full)
[1]
  CC50: > 50 µM
[6]
  selectivity ratio: > 10.7
[4]
  EC50: 4.66 µM

## Cc1cc2c(c(=O)o1)C=C1CC[C@H](C(C)CNCc3ccccc3O)C[C@@H]1O2 (mixture of isomers)
[1]
  CC50: 30.7 µM
[6]
  selectivity ratio: 12.6
[4]
  EC50: 2.44 µM

## Cc1cc2c(c(=O)o1)C=C1CC[C@H](C(C)CNCc3ccc(O)c([N+](=O)[O-])c3)C[C@@H]1O2 (mixture of isomers)
[1]
  CC50: > 50 µM
[6]
  selectivity ratio: > 13
[4]
  EC50: 3.85 µM

## COc1cc(CNCC(C)[C@H]2CCC3=Cc4c(cc(C)oc4=O)O[C@H]3C2)cc(OC)c1O (mixture of isomers)
[1]
  CC50: > 50 µM
[6]
  selectivity ratio: > 39.7
[4]
  EC50: 1.26 µM

## Cc1cc2c(c(=O)o1)C=C1CC[C@H](C(C)CNCc3ccc(C=O)cc3)C[C@@H]1O2 (mixture of isomers)
[1]
  CC50: 39.4 µM
[6]
  selectivity ratio: 6.15
[4]
  EC50: 6.41 µM

## Cc1cc2c(c(=O)o1)C=C1CC[C@H](C(C)CNCc3ccc(O)c(F)c3)C[C@@H]1O2 (mixture of isomers)
[1]
  CC50: > 50 µM
[5]
  selectivity ratio: > 28
[6]
  selectivity ratio: > 746
[7]
  IC50: 1.8 µM
[3]
  EC50: 2.2 µM
[4]
  EC50: 0.067 µM

## Cc1cc2c(c(=O)o1)C=C1CC[C@H](C(C)CNCc3ccc(O)c(Br)c3)C[C@@H]1O2 (mixture of isomers)
[1]
  CC50: > 50 µM
[6]
  selectivity ratio: > 78.2
[4]
  EC50: 0.639 µM

## CC(=O)Oc1ccccc1C(=O)NCC(C)[C@H]1CCC2=Cc3c(cc(C)oc3=O)O[C@H]2C1 (mixture of isomers)
[1]
  CC50: 8.35 µM
[4]
  EC50: > 50 µM

## COc1ccc(CNCC(C)[C@H]2CCC3=Cc4c(cc(C)oc4=O)O[C@H]3C2)cc1O (mixture of isomers)
[1]
  CC50: > 50 µM
[6]
  selectivity ratio: > 32.1
[4]
  EC50: 1.56 µM

## Cc1cc2c(c(=O)o1)C=C1CC[C@H](C(C)CNCc3ccc(OCCO)cc3)C[C@@H]1O2 (mixture of isomers)
[1]
  CC50: > 50 µM
[6]
  selectivity ratio: > 2.04
[4]
  EC50: 24.5 µM

## Cc1cc2c(c(=O)o1)C=C1CC[C@H](C(C)CNCc3ccc4cc(O)ccc4c3)C[C@@H]1O2 (mixture of isomers)
[1]
  CC50: 24.1 µM
[6]
  selectivity ratio: 52.5
[4]
  EC50: 0.459 µM
